Variants at the floor of the assay were thinned out.

The chains are these.
B1: tRNA (parent)
chain: GUUCCGUUGGCGUAAUGGUAACGCGUCUCCCUCCUAAGGAGAAGACUGCGGGUUCGAGUCCCGUACGGAACG

In the data set the parent is B1. Kind of data set: yeast fitness relative to wild type (ratio to wild type); higher = fitter; tRNA-Arg(CCU), competitive growth, 37 C, YPD. In short, it runs like this: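 For this measurement, the tRNA-Arg(CCU) gene was varied by chemical synthesis at a 3% per-site mutation rate across 69 sites, and each variant was placed at the native genomic locus in Saccharomyces cerevisiae. The pooled strains went through a 24-hour competition in YPD at 37°C in six parallel replicates, with amplicons from start and end populations read by 100-nucleotide paired-end sequencing. Darwinian fitness relative to wild type followed from the change in each genotype's frequency. Genotypes needed ≥ 100 starting reads, and estimates < 0.5 were set to 0.5.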
Consider C34U G68A, for which the yeast fitness was 0.774. The value for C34G U47C was 0.599; that for C34U G38A was 0.689.

With U35A A57C U64A G68A, the yeast fitness is not above 0.5. The value for C34U A36G C49U C55G A57U G67A was not above 0.5. The value for U35C A36U was 0.603; that for C34G G38C A69U was 0.5; that for U35A U59A was 0.591. The value for U35A U59G was 0.62; that for C34U G44C A45C C66A was 0.591; that for U35A U53C A57C was not above 0.5. For the variant C34U A45C C60A, the yeast fitness is not above 0.5. The value for C34G G39U U47G was not above 0.5; that for U35A A70G was 0.588; that for U35A A70U was 0.787. For the variant U35A A70C, the yeast fitness is 0.769. U35G A43G U59A: the yeast fitness came to 0.658. The value for C34G G44C G58C G68U was not above 0.5. The value for C34U A65C was 0.884. The value for U35A G67C was 0.657. For the variant U35A G67A, the yeast fitness stood at 0.714. The value for C34U G58C C60U C66G was not above 0.5. The value for C34G C46A C62U A69C was not above 0.5.

With U35G A45C G56C, the yeast fitness was not above 0.5. The value for U35G C49G A65C was not above 0.5; that for C34G C55A G68A was not above 0.5.

Turning to C34U A43U A45U, the yeast fitness was determined as 0.534.

For the variant C34U G52A, the yeast fitness is 0.618. The value for C34G C46U A57U C60G A65C was not above 0.5. The value for U35C A36G A45C was 0.825; that for U35A U47C was 0.589; that for C34G G63A was 0.633. As to U35A U54G, the yeast fitness is not above 0.5. Regarding U35A U47C C49U C62A A69G, the yeast fitness was 0.718. Turning to U35G A40G A57G, the yeast fitness amounted to 0.548. U35A G48A: the yeast fitness amounted to 0.644.

U35C A57C G68C: the yeast fitness was not above 0.5.

On to C34G G44U C49G C61U A69G, for which the yeast fitness was not above 0.5. U35G A70U: the yeast fitness was 0.674. The value for C34U G56C was 0.51. In the case of C34U C46A G50C, the yeast fitness was not above 0.5.

With U35C A57G, the yeast fitness was determined as 0.739.

Regarding U35C A57C, the yeast fitness stood at 0.609. The value for U35A C61A A70U was not above 0.5.

U35C A40U: the yeast fitness is 0.856. The value for U35A A37G A40G A43U A45C was not above 0.5; that for C34U A37U A45G was not above 0.5; that for U35C G48C C55U G56A was 0.573. The value for U35G C49G G52C C62G A69C was not above 0.5; that for C34G G39A C49G C61U was not above 0.5; that for C34U G56A G67A was not above 0.5. Turning to C34G G41C C60A, the yeast fitness stood at 0.607.

With C34U C46A, the yeast fitness was 0.714.

C34U C46G: the yeast fitness amounted to 0.705. The value for U35C C60G C61U was not above 0.5; that for C34U G51A was 0.547; that for C34G G44C C66A was 0.595. The value for C34G A70G was 0.586; that for C34G A70U was 0.597. Regarding C34G C61U C66U, the yeast fitness was 0.538. The value for U35C G67C was 0.939.

Regarding U35C G67A, the yeast fitness is 0.637.

For the variant C34G U59G, the yeast fitness is 0.534. The value for C34G U59A was 0.538; that for C34G U54C was 0.569. The value for U35A C60G G67U was not above 0.5; that for C34U U35A C49G was 0.57. The value for C34U C46G A65U was 0.563; that for U35C A42C A43G was 0.617; that for U35A G63C was 0.56.

In the case of U35C G38U C46U C55G, the yeast fitness is not above 0.5.

Turning to U35C G51U C61U, the yeast fitness was 0.53.

With C34U G41C, the yeast fitness was found to be 0.768. For U35A A36G G48A C49U, the yeast fitness is not above 0.5. The value for U35C G48A C60A was 0.648; that for C34U C61G C66U was 0.595; that for U35A C60A was 0.535. The value for U35A C60U was not above 0.5. The value for U35A C62A was not above 0.5. Turning to C34U C55U C66U, the yeast fitness was 0.532. The value for C34G G38A A57G was 0.539; that for U35C C61A A69U was not above 0.5. On to C34U A45C, for which the yeast fitness came out at 0.6.

On to C34U A45C A69C A70C, for which the yeast fitness stood at 0.569. The value for C34U C49A G52A was 0.59; that for U35C A36C A45C was 0.522; that for C34G U35A G63C was not above 0.5.

Regarding C34G C62U, the yeast fitness amounted to 0.639.

For C34G C62A, the yeast fitness worked out at 0.64. For the variant C34U U64A, the yeast fitness turned out to be 0.597.

Turning to C34G U47C C49U, the yeast fitness stood at 0.638.

As to U35C A36U A40U C55U A57C, the yeast fitness amounted to 0.865.

In the case of C34U U54C A70U, the yeast fitness was not above 0.5. The value for C34U A37G A45U C49A was not above 0.5; that for C34G C46A was 0.615.

In the case of C34G C46U, the yeast fitness amounted to 0.616. The value for C34U U35C A40G U47C was not above 0.5.

As to U35C C55G A57G, the yeast fitness stood at 0.606. The value for C34U A42G was 0.712; that for U35C U64G C66G was not above 0.5.

On to C34U G48C, for which the yeast fitness is 0.674.

On to C34U G44C U53C, for which the yeast fitness is not above 0.5.

As for C34G G48A A70U, the yeast fitness came to 0.584. The value for U35A A40U G41C C49A was not above 0.5; that for C34U U35A was not above 0.5.

For U35C C55G, the yeast fitness worked out at 0.59. The value for C34G G52A A69C was 0.645. The value for U35C A70U was 0.812; that for U35C A70G was 0.781. The value for C34G G50C C55G was 0.59; that for C34U A43G A69C was 0.553. In the case of C34U G39A C62U, the yeast fitness was 0.607. For the variant U35A A65U, the yeast fitness came out at 0.757.

Consider U35A A65C, for which the yeast fitness came out at 0.781. As for U35A A57U A69U, the yeast fitness was not above 0.5. Consider U35C A45U G68A, for which the yeast fitness amounted to 0.668. The value for C34U G44C A45G U47G was not above 0.5; that for C34U C55A A70U was 0.619.

With U35A A36U A45C, the yeast fitness came to 0.531. On to C34U A57C, for which the yeast fitness is 0.553.

For U35G A45U A57C, the yeast fitness was not above 0.5. The value for C34G C49G A65G was not above 0.5; that for C34U C46G A70U was 0.601; that for U35C G41A A43C A57G was 0.501. The value for C34G G50C A69U was not above 0.5. The value for U35C C49G was 0.883; that for C34U G48C C66U was 0.635; that for C34U C49A was 0.585.

With C34U G39C C49G, the yeast fitness is not above 0.5. On to C34U G41A U47A G58C G63C G67A, for which the yeast fitness was not above 0.5. The value for C34U A57G C60A was not above 0.5; that for U35A A65G C66U was 0.675. The value for C34U A45C G67U A69C A70C was not above 0.5; that for U35C C62A A69U was 0.551; that for C34U A36G A45U U64A was not above 0.5. The value for U35A A43C was 0.636; that for C34U G67A G68C was 0.653; that for C34U C49U U53C was not above 0.5. As to C34U C55U G67C, the yeast fitness worked out at 0.558. In the case of U35A C62A C66G, the yeast fitness is 0.66.

With C34G G50C C55G C60A, the yeast fitness was found to be 0.715. The value for C34U was 0.707; that for C34G C60U was 0.536; that for C34U A42C A69C was not above 0.5. The value for C34G G38C A70G was not above 0.5; that for C34U C55U G63C was not above 0.5; that for C34G C55U G58A was not above 0.5.

Turning to U35G A43U, the yeast fitness was 0.707. Take U35G A43C: the yeast fitness came out at 0.583. The value for C34U A37U C46A G51A A65U was not above 0.5; that for C34U C49U C61A was not above 0.5. The value for U35A C46A C49G was not above 0.5. The value for U35C G48A C55U A70G was 0.56. Turning to U35C C49G A70U, the yeast fitness was 0.563. The value for C34G C66U was 0.634. The value for C34U A40G A43G C62A A69C was not above 0.5; that for C34U C55U A65U was 0.607; that for U35C C61A G67C was not above 0.5.

As for C34G U53C, the yeast fitness worked out at 0.578. For the variant C34U G63C, the yeast fitness is not above 0.5. The value for U35G A42U A69C was not above 0.5; that for U35C A65U was 0.739; that for U35C A65G was 0.945.

As to C34G C55G U59C C60U, the yeast fitness was not above 0.5. The value for U35C G39C U47A was not above 0.5; that for C34U U35C A69U was not above 0.5; that for C34G G38C U47C C62G A69C was not above 0.5.

Source of the values: the RNAGym collection of RNA variant scans (doi:10.1126/science.aae0568).
